According to ChEMBL document CHEMBL1125331, “6-Hydroxy-3-n-propyl-2,3,4,5-tetrahydro-1H-3-benzazepine and analogs: new centrally acting 5-HT1A receptor agonists” (J Med Chem, 1992):
“And” between values parts separate entries of the source, which are not always exact repeats. Identical values can stand only once.

Columns and labels:
Rattus norvegicus [1] = experiment: The compound was tested in vivo for locomotor activity in rats at 0.2 umol/kg after subcutaneous administration
Rattus norvegicus [2] = experiment: Effect evaluated in vivo on 5-HTP accumulation in limbic system at a dose 50 umol/kg (s.c.); format: functional
How it was run: (§1)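 Male Sprague-Dawley rats (200–300 g) were pretreated with reserpine 5 mg/kg sc 18 h before. Test compound was given sc at 5 mL/kg in neutral solution. 5-HT synthesis rate was indexed by […] 5-HTP accumulation after decarboxylase inhibition with NSD 1015, measured by HPLC-electrochemical detection. Dose-response used 4–6 dose levels, n = 4.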

Rattus norvegicus [3] = experiment: Effect evaluated in vivo on 5-HTP accumulation in corpus striatum after subcutaneous administration; format: functional
How it was run: (§2)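 Male Sprague-Dawley rats (200–300 g) were pretreated with reserpine 5 mg/kg sc 18 h beforehand. Test drug was given at neutral pH, 5 mL/kg. Aromatic amino acid decarboxylase was blocked with NSD 1015. 5-HTP in the dissected brain region was assayed by HPLC with electrochemical detection.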

Rattus norvegicus [4] = experiment: Effect evaluated in vivo on 5-HTP accumulation in corpus striatum at ED50 umol/kg after subcutaneous administration; format: functional; settings: sc
How it was run: as §2

Rattus norvegicus [5] = experiment: Effect evaluated in vivo on 5-HTP accumulation in corpus striatum at a dose 50 umol/kg (s.c.); format: functional
How it was run: as §2

Rattus norvegicus [6] = experiment: Effect evaluated in vivo on 5-HTP accumulation in corpus striatum at a dose 3.1 umol/kg (s.c.); format: functional
How it was run: as §2

Rattus norvegicus [7] = experiment: Effect evaluated in vivo on 5-HTP accumulation in NE-rich hemispheres at a 3.1 dose uM/kg(sc); format: functional
How it was run: as §2

Rattus norvegicus [8] = experiment: Effect evaluated in vivo on 5-HTP accumulation in limbic system after subcutaneous administration; format: functional; settings: sc
How it was run: as §2

Rattus norvegicus [9] = experiment: Effect evaluated in vivo on 5-HTP accumulation in limbic system at a dose 12.5 umol/kg (s.c.); format: functional
How it was run: as §1

Rattus norvegicus [10] = experiment: Effect evaluated in vivo on 5-HTP accumulation in NE-rich hemispheres at a 12.5 dose uM/kg(sc); format: functional
How it was run: as §2

Rattus norvegicus [11] = experiment: Effect evaluated in vivo on 5-HTP accumulation in NE-rich hemispheres at a 50 dose uM/kg(sc); format: functional
How it was run: as §2

Rattus norvegicus [12] = experiment: Effect evaluated in vivo on 5-HTP accumulation in NE-rich hemispheres at ED50 umol/kg after subcutaneous administration; format: functional; settings: sc
How it was run: as §2

Rattus norvegicus [13] = experiment: Effect evaluated in vivo on 5-HTP accumulation in limbic system at a dose 3.1 umol/kg (s.c.); format: functional
How it was run: as §1

Rattus norvegicus [14] = experiment: Effect evaluated in vivo on 5-HTP accumulation in corpus striatum at a dose 25 umol/kg (s.c.); format: functional
How it was run: as §2

Rattus norvegicus [15] = experiment: Effect evaluated in vivo on 5-HTP accumulation in limbic system at a dose 0.39 umol/kg (s.c.); format: functional
How it was run: as §2

D(2) dopamine receptor = D(2) dopamine receptor (Rattus norvegicus, UniProt P61169); experiment: Inhibitory activity against Dopamine receptor D2 in rats using [3H]spiperone as radioligand
How it was run: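 Rat striatal membranes in 50 mM potassium phosphate buffer pH 7.4 were incubated with 0.5 nM [3H]spiperone for 10 min at 37 °C. Specific binding was defined with 10 μM 6,7-ADTN.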

Rattus norvegicus [16] = experiment: Effect evaluated in vivo on 5-HTP accumulation in corpus striatum at a dose 0.20 umol/kg (s.c.); format: functional
How it was run: as §2

Rattus norvegicus [17] = experiment: Effect evaluated in vivo on 5-HTP accumulation in NE-rich hemispheres at a 1.56 dose uM/kg(sc); format: functional
How it was run: as §2

Rattus norvegicus [18] = experiment: Effect evaluated in vivo on 5-HTP accumulation in NE-rich hemispheres at a 100 dose uM/kg(sc); format: functional
How it was run: as §2

Rattus norvegicus [19] = experiment: Effect evaluated in vivo on 5-HTP accumulation in limbic system at a dose 0.20 umol/kg (s.c.); format: functional
How it was run: as §2

Rattus norvegicus [20] = experiment: Effect evaluated in vivo on 5-HTP accumulation in corpus striatum at a dose 100 umol/kg (s.c.); format: functional
How it was run: as §2

Rattus norvegicus [21] = experiment: Effect evaluated in vivo on 5-HTP accumulation in limbic system at a dose 100 umol/kg (s.c.); format: functional
How it was run: as §1

Rattus norvegicus [22] = experiment: Effect evaluated in vivo on 5-HTP accumulation in NE-rich hemispheres at a 0.39 dose uM/kg(sc); format: functional
How it was run: as §2

Rattus norvegicus [23] = experiment: Effect evaluated in vivo on 5-HTP accumulation in limbic system at a dose 25 umol/kg (s.c.); format: functional
How it was run: as §1

Rattus norvegicus [24] = experiment: Effect evaluated in vivo on 5-HTP accumulation in limbic system at a dose 1.56 umol/kg (s.c.); format: functional
How it was run: as §1

Rattus norvegicus [25] = experiment: Effect evaluated in vivo on 5-HTP accumulation in NE-rich hemispheres at a 0.20 dose uM/kg(sc); format: functional
How it was run: as §2

Rattus norvegicus [26] = experiment: Effect evaluated in vivo on 5-HTP accumulation in NE-rich hemispheres at a 25 dose uM/kg(sc); format: functional
How it was run: as §2

Rattus norvegicus [27] = experiment: Effect evaluated in vivo on 5-HTP accumulation in corpus striatum at a dose 1.56 umol/kg (s.c.); format: functional
How it was run: as §2

Rattus norvegicus [28] = experiment: Effect evaluated in vivo on 5-HTP accumulation in corpus striatum at a dose 0.39 umol/kg (s.c.); format: functional
How it was run: as §2

Rattus norvegicus [29] = experiment: Effect evaluated in vivo on 5-HTP accumulation in corpus striatum at a dose uM/kg(sc); format: functional
How it was run: as §2

[30] = biological target: T1, 5-hydroxytryptamine receptor 1A (Rattus norvegicus, UniProt P19327); experiment: Inhibitory activity against 5-hydroxytryptamine 1A receptor in rats, using [3H]8-OH-DPAT as radioligand
T1 sequence (P19327 whole entry): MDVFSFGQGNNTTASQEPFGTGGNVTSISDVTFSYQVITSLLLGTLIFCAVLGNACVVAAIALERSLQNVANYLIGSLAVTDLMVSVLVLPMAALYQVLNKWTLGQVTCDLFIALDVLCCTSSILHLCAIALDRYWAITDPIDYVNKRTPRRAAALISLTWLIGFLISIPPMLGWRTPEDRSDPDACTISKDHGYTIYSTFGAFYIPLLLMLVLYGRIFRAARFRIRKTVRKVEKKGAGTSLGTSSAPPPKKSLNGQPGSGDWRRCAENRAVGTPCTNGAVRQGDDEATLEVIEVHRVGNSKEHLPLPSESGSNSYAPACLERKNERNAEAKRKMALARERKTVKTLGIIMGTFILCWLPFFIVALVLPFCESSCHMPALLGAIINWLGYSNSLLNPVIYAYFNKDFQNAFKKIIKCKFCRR
How it was run: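 Rat whole-brain membranes (minus brainstem and cerebellum) in 50 mM Tris pH 8.0 with 120 mM NaCl, 4 mM CaCl2, 4 mM MgCl2 and 10 μM pargyline. Rapid filtration, then scintillation counting. Nonspecific binding defined with 10 μM 5-HT. IC50 by semi-log plot and linear regression.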

Rattus norvegicus [31] = experiment: The compound was tested in vivo for locomotor activity in rats at 50 umol/kg after subcutaneous administration; format: functional
How it was run: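 Male Sprague-Dawley rats received reserpine 5 mg/kg sc in the neck 18 h before testing. Test compound was given sc in the neck (n = 4). Rats were placed singly in photocell motility meters immediately after dosing, and counts were accumulated over 30 min (tests 9 a.m.–1 p.m.). Gross behaviour, including 5-HT syndrome, was observed throughout.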

Rattus norvegicus [32] = experiment: Effect evaluated in vivo on 5-HTP accumulation in NE-rich hemispheres at a dose uM/kg(sc); format: functional
How it was run: as §2

Rattus norvegicus [33] = experiment: Effect evaluated in vivo on 5-HTP accumulation in limbic system at a dose uM/kg(sc); format: functional
How it was run: as §1

Rattus norvegicus [34] = experiment: Effect evaluated in vivo on DA synthesis in limbic system at ED50 umol/kg after subcutaneous administration; format: functional
How it was run: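 Male Sprague-Dawley rats (200–300 g) pretreated with reserpine (5 mg/kg sc, 18 h before), then given the test drug sc; neutral solutions at 5 mL/kg. Dopa accumulation after decarboxylase inhibition with NSD 1015 indexes DA synthesis rate in limbic tissue, assayed by HPLC with electrochemical detection.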

Rattus norvegicus [35] = experiment: Effect evaluated in vivo on DA synthesis in limbic system at ED50 umol/kg after peroral administration; format: functional
How it was run: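 Oral dosing in male Sprague-Dawley rats (200–300 g) pretreated with reserpine 5 mg/kg sc 18 h before. After decarboxylase inhibition with NSD 1015, brain 5-HTP or dopa accumulation (HPLC-electrochemical detection) indexed 5-HT synthesis, DA synthesis (limbic) or NE synthesis (hemispheres, mainly cortex).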

Rattus norvegicus [36] = experiment: Effect evaluated in vivo on 5-HT synthesis in limbic system at ED50 umol/kg after subcutaneous administration; settings: sc

D(2) dopamine receptor, sequence (P61169 whole entry): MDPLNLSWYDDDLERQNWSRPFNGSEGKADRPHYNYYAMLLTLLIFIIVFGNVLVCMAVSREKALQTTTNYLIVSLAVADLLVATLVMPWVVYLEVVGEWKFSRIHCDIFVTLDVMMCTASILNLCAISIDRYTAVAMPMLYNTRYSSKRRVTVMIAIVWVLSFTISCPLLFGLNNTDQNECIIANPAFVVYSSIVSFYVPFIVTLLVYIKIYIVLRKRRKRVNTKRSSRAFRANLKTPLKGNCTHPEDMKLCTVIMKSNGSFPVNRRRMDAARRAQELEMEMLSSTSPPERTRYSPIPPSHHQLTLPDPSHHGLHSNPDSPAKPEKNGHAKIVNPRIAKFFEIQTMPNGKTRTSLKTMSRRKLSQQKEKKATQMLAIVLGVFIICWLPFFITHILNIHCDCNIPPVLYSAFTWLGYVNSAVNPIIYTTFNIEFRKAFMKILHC

CN1CCc2cccc(O)c2CC1
Locomotor activity (Rattus norvegicus [1]): 6 | Control (Rattus norvegicus [2]): 57% | Control (Rattus norvegicus [3]): 70% | ED50 (Rattus norvegicus [4]): 11 µmol/kg | Control (Rattus norvegicus [5]): 54% | Control (Rattus norvegicus [6]): 104% | Control (Rattus norvegicus [7]): 96% | ED50 (Rattus norvegicus [8]): 10 µmol/kg | Control (Rattus norvegicus [9]): 72% | Control (Rattus norvegicus [10]): 73% | Control (Rattus norvegicus [11]): 58% | ED50 (Rattus norvegicus [12]): 12 µmol/kg | Control (Rattus norvegicus [13]): 106%

CCCN1CCc2ccc(O)cc2CC1
Control (Rattus norvegicus [14]): 107% | Control (Rattus norvegicus [15]): 121% | IC50 (D(2) dopamine receptor): 10 µM | Control (Rattus norvegicus [16]): 118% | Control (Rattus norvegicus [17]): 114% | Control (Rattus norvegicus [18]): 78% | Control (Rattus norvegicus [19]): 122% | Control (Rattus norvegicus [20]): 77% | Control (Rattus norvegicus [21]): 81% | Control (Rattus norvegicus [22]): 119% | Control (Rattus norvegicus [23]): 105% | Control (Rattus norvegicus [24]): 80% | Control (Rattus norvegicus [25]): 128% | Control (Rattus norvegicus [26]): 113% | Control (Rattus norvegicus [27]): 110% | Control (Rattus norvegicus [28]): 106%

CCCCN1CCc2cccc(O)c2CC1
Control (Rattus norvegicus [29]): 111% | IC50 (D(2) dopamine receptor): 12 µM | IC50 [30]: 0.42 µM | Locomotor activity (Rattus norvegicus [31]): 19 | Control (Rattus norvegicus [32]): 108% | Control (Rattus norvegicus [33]): 84%

CCN1CCc2cccc(OC)c2CC1
Control (Rattus norvegicus [2]): 66% | IC50 (D(2) dopamine receptor): 2.2 µM | IC50 [30]: 0.21 µM | Control (Rattus norvegicus [5]): 66% | Locomotor activity (Rattus norvegicus [31]): 62 | Control (Rattus norvegicus [11]): 64%

CCCN(CCC)C1CCc2cccc(O)c2C1 (stereo not given) [8-OH-DPAT]
Locomotor activity (Rattus norvegicus [1]): 66 | ED50 (Rattus norvegicus [34]): 0.052 µM/kg and 0.063 µM/kg | ED50 (Rattus norvegicus [35]): 3 µM/kg and 7.9 µM/kg and 7.6 µM/kg | ED50 (Rattus norvegicus [36]): 0.052 µmol/kg
